According to ChEMBL document CHEMBL1250422 (Bioorg Med Chem, 2010):

Experiments:
Galectin-3 = Galectin-3 (Homo sapiens, UniProt P17931); assay: Binding affinity to human galectin 3 at 20 degC by competitive fluorescence polarization assay
Outline: (§1)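 Human galectin (galectin-3, or the N-terminal domain of galectin-8 or -9) run in a competitive fluorescence polarization assay at 20 °C. Kd values were derived from inhibition of the fluorescent probe binding.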

Galectin-9 = Galectin-9 (Homo sapiens, UniProt O00182); assay: Binding affinity to human galectin 9 N-terminal domain at 20 degC by competitive fluorescence polarization assay; outline: as §1
Chain of Galectin-9 (O00182 whole entry, the tested form may be a part): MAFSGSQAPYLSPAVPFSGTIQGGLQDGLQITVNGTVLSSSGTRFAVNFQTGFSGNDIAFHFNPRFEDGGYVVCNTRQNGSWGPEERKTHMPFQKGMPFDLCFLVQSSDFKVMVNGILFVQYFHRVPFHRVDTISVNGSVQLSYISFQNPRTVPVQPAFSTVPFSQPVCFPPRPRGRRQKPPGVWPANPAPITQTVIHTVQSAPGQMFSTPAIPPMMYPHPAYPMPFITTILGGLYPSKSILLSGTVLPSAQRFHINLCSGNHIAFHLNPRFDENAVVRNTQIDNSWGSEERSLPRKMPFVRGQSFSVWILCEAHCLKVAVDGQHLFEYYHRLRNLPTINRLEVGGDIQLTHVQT

Galectin-7 = Galectin-7 (Homo sapiens, UniProt P47929); assay: Binding affinity to human galectin 7 at 4 degC by competitive fluorescence polarization assay
Chain of Galectin-7 (P47929 whole entry): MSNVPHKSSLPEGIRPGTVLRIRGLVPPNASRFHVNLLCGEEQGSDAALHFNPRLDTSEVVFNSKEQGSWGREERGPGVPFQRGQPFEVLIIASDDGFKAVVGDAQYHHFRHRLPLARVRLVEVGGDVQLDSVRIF
Outline: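 Human galectin-7 was tested in a competitive fluorescence polarization assay at 4 °C because assay sensitivity is lower. Kd values were derived from inhibition of the fluorescent probe binding.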

Galectin-8 = biological target: T1, Galectin-8 (Homo sapiens, UniProt O00214); assay: Binding affinity to human galectin 8 N-terminal domain at 20 degC by competitive fluorescence polarization assay; outline: as §1
T1 sequence (O00214 whole entry): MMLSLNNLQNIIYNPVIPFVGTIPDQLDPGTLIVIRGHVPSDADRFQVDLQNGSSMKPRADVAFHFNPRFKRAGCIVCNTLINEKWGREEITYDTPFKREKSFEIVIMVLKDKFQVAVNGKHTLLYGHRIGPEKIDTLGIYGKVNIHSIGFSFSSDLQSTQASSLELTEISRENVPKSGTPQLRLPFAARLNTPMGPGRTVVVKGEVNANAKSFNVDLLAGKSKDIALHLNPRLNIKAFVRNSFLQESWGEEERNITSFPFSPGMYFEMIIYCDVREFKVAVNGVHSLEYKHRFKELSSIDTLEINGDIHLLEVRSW

Chain of Galectin-3 (P17931 whole entry, the tested form may be a part): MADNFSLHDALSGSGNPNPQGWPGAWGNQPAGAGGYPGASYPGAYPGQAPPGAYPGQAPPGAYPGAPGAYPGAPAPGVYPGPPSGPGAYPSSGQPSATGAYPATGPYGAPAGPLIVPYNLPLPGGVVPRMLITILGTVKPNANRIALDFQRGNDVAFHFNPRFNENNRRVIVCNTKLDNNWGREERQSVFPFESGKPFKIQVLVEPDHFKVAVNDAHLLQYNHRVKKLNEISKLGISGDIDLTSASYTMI

| Compound | Kd (Galectin-3) [µM] | Kd (Galectin-9) [µM] | Kd (Galectin-7) [µM] | Kd (Galectin-8) [µM] |
| --- | --- | --- | --- | --- |
| CCCCNC(=O)c1cn([C@H]2[C@@H](O)[C@@H](CO)O[C@@H](S[C@@H]3O[C@H](CO)[C@H](O)[C@H](n4cc(C(=O)NCCCC)nn4)[C@H]3O)[C@@H]2O)nn1 | 0.029 | 1.1 | 5.4 | 58 |
| CS[C@@H]1O[C@H](CO)[C@H](O)[C@H](n2cc(C(=O)NCCCO)nn2)[C@H]1O | 360 | 1900 | 1500 | > 5000 |
| CS[C@@H]1O[C@H](CO)[C@H](O)[C@H](n2cc(CO)nn2)[C@H]1O | > 5000 | > 5000 | 2500 | > 5000 |
| CC(O)CNC(=O)c1cn([C@H]2[C@@H](O)[C@@H](CO)O[C@@H](S[C@@H]3O[C@H](CO)[C@H](O)[C@H](n4cc(C(=O)NCC(C)O)nn4)[C@H]3O)[C@@H]2O)nn1 (some centres undefined) | 0.12 | 2.1 | 5 | 58 |
| CO[C@@H]1O[C@H](CO)[C@@H](O[C@@H]2O[C@H](CO)[C@H](O)[C@H](NC(=O)c3ccc4ccccc4c3)[C@H]2O)[C@H](O)[C@H]1NC(C)=O | 0.48 | > 100 | > 100 | > 100 |
| CNC(=O)c1nnn([C@H]2[C@@H](O)[C@@H](CO)O[C@@H](SC)[C@@H]2O)c1C(=O)NC | > 5000 | > 5000 | > 5000 |  |
| CS[C@@H]1O[C@H](CO)[C@H](O)[C@H](n2cc(-c3cccnc3)nn2)[C@H]1O | 1900 | 1600 |  | 670 |
| CS[C@@H]1O[C@H](CO)[C@H](O)[C@H](n2cc(-c3cccc4ccccc34)nn2)[C@H]1O | 120 | 690 | 810 | > 5000 |
| CS[C@@H]1O[C@H](CO)[C@H](O)[C@H](n2nncc2S(=O)(=O)c2ccc(C)cc2)[C@H]1O | > 5000 | 1600 |  |  |
| CS[C@@H]1O[C@H](CO)[C@H](O)[C@H](n2cc(C(=O)NCc3ccccc3)nn2)[C@H]1O |  | 540 | 2100 | > 5000 |
| COCCNC(=O)c1cn([C@H]2[C@@H](O)[C@@H](CO)O[C@@H](S[C@@H]3O[C@H](CO)[C@H](O)[C@H](n4cc(C(=O)NCCOC)nn4)[C@H]3O)[C@@H]2O)nn1 | 0.25 | 2.3 | 4.7 | 90 |
| COc1ccc(-c2cn([C@H]3[C@@H](O)[C@@H](CO)O[C@@H](SC)[C@@H]3O)nn2)cc1 | 260 | > 5000 | 2000 |  |
| COc1cccc(-c2cn([C@H]3[C@@H](O)[C@@H](CO)O[C@@H](SC)[C@@H]3O)nn2)c1 | 130 | 2100 | 2800 | > 5000 |
| COC(=O)c1cn([C@H]2[C@@H](O)[C@@H](CO)O[C@@H](SC)[C@@H]2O)nn1 | 1300 | 430 | > 5000 | > 5000 |
| O=C(NCc1ccccc1)c1cn([C@H]2[C@@H](O)[C@@H](CO)O[C@@H](S[C@@H]3O[C@H](CO)[C@H](O)[C@H](n4cc(C(=O)NCc5ccccc5)nn4)[C@H]3O)[C@@H]2O)nn1 | 0.39 | 0.53 | 8.3 | 47 |
| CO[C@@H]1O[C@H](CO)[C@@H](O[C@@H]2O[C@H](CO)[C@H](O)[C@H](O)[C@H]2O)[C@H](O)[C@H]1NC(C)=O | 59 | 490 | 5500 | 1000 |
| O=C(NCCc1ccccc1)c1cn([C@H]2[C@@H](O)[C@@H](CO)O[C@@H](S[C@@H]3O[C@H](CO)[C@H](O)[C@H](n4cc(C(=O)NCCc5ccccc5)nn4)[C@H]3O)[C@@H]2O)nn1 | 0.15 | 1.1 | 2 | 20 |

| Compound | Kd (Galectin-3) [µM] | Kd (Galectin-9) [µM] | Kd (Galectin-7) [µM] | Kd (Galectin-8) [µM] |
| --- | --- | --- | --- | --- |
| CNC(=O)c1cn([C@H]2[C@@H](O)[C@@H](CO)O[C@@H](O[C@H]3[C@H](O)[C@@H](NC(C)=O)[C@H](OC)O[C@@H]3CO)[C@@H]2O)nn1 |  | 73 | 130 | > 2000 |
| COc1cc(OC)cc(C(=O)N[C@@H]2[C@@H](O)[C@@H](S[C@@H]3O[C@H](CO)[C@H](O)[C@H](NC(=O)c4cc(OC)cc(OC)c4)[C@H]3O)O[C@H](CO)[C@@H]2O)c1 | 0.05 | 1.8 | 2.8 | 100 |
| CS[C@@H]1O[C@H](CO)[C@H](O)[C@H](n2nnc(C(N)=O)c2N)[C@H]1O | > 2000 | > 5000 | 2700 | > 5000 |
| C=CCNC(=O)c1cn([C@H]2[C@@H](O)[C@@H](CO)O[C@@H](S[C@@H]3O[C@H](CO)[C@H](O)[C@H](n4cc(C(=O)NCC=C)nn4)[C@H]3O)[C@@H]2O)nn1 | 0.065 | 0.74 | 3.4 | 66 |
| CS[C@@H]1O[C@H](CO)[C@H](O)[C@H](n2cc(S(=O)(=O)c3ccc(C)cc3)nn2)[C@H]1O | 130 | 330 | 2000 |  |
| CCCCNC(=O)c1cn([C@H]2[C@@H](O)[C@@H](CO)O[C@@H](SC)[C@@H]2O)nn1 | 150 | 640 | 1100 | > 5000 |
| CS[C@@H]1O[C@H](CO)[C@H](O)[C@H](n2cc(C3(O)CCCCC3)nn2)[C@H]1O | 1600 | 1000 | > 5000 | > 5000 |
| CO[C@@H]1O[C@H](CO)[C@H](O)[C@H](O)[C@H]1O |  | 3300 | 4800 |  |
| CS[C@@H]1O[C@H](CO)[C@H](O)[C@H](n2cc(-c3ccccc3)nn2)[C@H]1O | 150 | 1300 | 1700 | > 5000 |
| CS[C@@H]1O[C@H](CO)[C@H](O)[C@H](n2cc(C(=O)NCCN3CCOCC3)nn2)[C@H]1O | 520 | 470 | > 5000 | > 5000 |
| CNC(=O)c1cn([C@H]2[C@@H](O)[C@@H](CO)O[C@@H](S[C@@H]3O[C@H](CO)[C@H](O)[C@H](n4cc(C(=O)NC)nn4)[C@H]3O)[C@@H]2O)nn1 | 0.12 | 0.91 | 8 | 81 |
| CS[C@@H]1O[C@H](CO)[C@H](O)[C@H](n2ccnn2)[C@H]1O | > 5000 | > 5000 | 2400 | > 5000 |
| CO[C@@H]1O[C@H](CO)[C@@H](O[C@@H]2O[C@H](CO)[C@H](O)[C@H](n3cc(C(=O)Nc4cccc5ccccc45)nn3)[C@H]2O)[C@H](O)[C@H]1NC(C)=O | 0.66 | 13 | 83 | > 2000 |
| CNC(=O)c1cn([C@H]2[C@@H](O)[C@@H](CO)O[C@@H](SC)[C@@H]2O)nn1 |  | 1100 |  | > 5000 |
| CCCc1cn([C@H]2[C@@H](O)[C@@H](CO)O[C@@H](SC)[C@@H]2O)nn1 | > 5000 | > 5000 | 2200 | > 5000 |
| CS[C@@H]1O[C@H](CO)[C@H](O)[C@H](n2cc(-c3ccccc3F)nn2)[C@H]1O | 200 | 1700 | > 2000 | > 5000 |
| CO[C@@H]1O[C@H](CO)[C@@H](O[C@@H]2O[C@H](CO)[C@H](O)[C@H](n3cc(C(=O)NCc4ccccc4)nn3)[C@H]2O)[C@H](O)[C@H]1NC(C)=O | 1.5 | 12 | 74 | > 2000 |
